The source of these data is ChEMBL document CHEMBL4261577, “CureCuma-cationic curcuminoids with improved properties and enhanced antimicrobial photodynamic activity” (Eur J Med Chem, 2018).

A short description of series [1]: Photodegradation of compound in water at 10 uM in presence of LED illumination at 5.6 J/cm'2 for 10 mins by UV/VIS/NIR spectrometer. It is filed as physicochemical. Conditions: read-out: Drug degradation. In outline: (§1)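 10 µM in water in a 1 cm quartz cuvette, illuminated at 435 nm with the bacterial-testing LED (9.4 mW/cm²); absorption spectra taken at set time intervals, chromophore band 380–460 nm followed; half-life from extrapolation.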

Series [2] is described as follows: Induction of reactive oxygen species formation assessed as singlet oxygen quantum yield at 2 uM measured over 20 mins by luminescence assay. It is filed as functional. Conditions: in the assay text read “over 50 secs” for “over 20 mins”. In short, it runs like this: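 Singlet oxygen luminescence at 1270 nm from a 2 µM solution compared against TMPyP (0.5 µM) as reference, relating absorbed energy to emission; excitation at 405 nm with a tunable laser at 107, 162, 255 and 283 mW for 50 s each.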

A short description of series [3]: n-Octanol/sorensen buffer partition coefficient, log D of compound at 50 uM at pH 7 after 10 mins by shake-flask method. It is filed as physicochemical. In short, it runs like this: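 Shake-flask at 25 °C: 50 µM photosensitizer in 10 mM Sörensen buffer pH 6.8 vigorously mixed with equal volume n-octanol for 10 min, phases separated by centrifugation; aqueous-phase absorbance before and after partitioning gives the coefficient.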

In series [4] the test system is Staphylococcus aureus. As to the kind of experiment: Photodynamic antibacterial activity against Staphylococcus aureus ATCC 25923 assessed as CFU log reduction at 50 uM irradiated for 5 mins in presence of blueV lamp irradiation at 5.3 J/cm2 and measured after 24 hrs. It is filed as functional. In short, it runs like this:
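S. aureus ATCC25923 grown aerobically at 37 °C in Mueller-Hinton broth, pelleted and resuspended in distilled water to OD600 0.6 (~10^8 cells/mL); incubated 1 min with photosensitizer in 96-well plates, irradiated with BlueV source (390–460 nm, 20 mW/cm²) to 5.3 J/cm²; CFU by Miles-Misra on Mueller-Hinton agar after 24 h at 37 °C; log reduction versus untreated control; ≥3 replicates.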

Series [5] can be described thus: Aggregating behavior of compound at 1 to 2 mM by NMR analysis. It is filed as physicochemical. Conditions: 2000 µM. In short, it runs like this:
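1H NMR in D2O at 20, 10, 5, 2 and 1 mM; aggregation judged from signal shifts and multiplet changes in the aromatic region (6.5–8 ppm), referenced to external TMS, 400 MHz.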

Series [6] in a line: Stability of compound in diluted NaOH at 50 uM after 4 hrs by UV-Vis spectrophotometric method. It is filed as physicochemical. In outline:
(§2)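 UV-Vis spectra recorded after 4 h incubation in buffer solutions at different pH values, acidic down to pH 2 and alkaline above pH 10.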

Series [7] in a line: Stability of compound in diluted HCl at 50 uM after 4 hrs by UV-Vis spectrophotometric method. The format is physicochemical. Conditions: buffer. In outline: as §2
The test system of series [8] is Escherichia coli. As to the kind of experiment: Dark toxicity in Escherichia coli ATCC 25922 assessed as decrease in viable cells at 10 uM. The format is organism-based. Conditions: in vivo. In outline: (§3)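 E. coli ATCC25922 prepared as for phototoxicity (2 h subculture, DPBS resuspension), incubated with photosensitizer at 37 °C, 175 rpm, but kept in foil-wrapped plates without illumination; CFU counted from serial dilutions on Todd-Hewitt/yeast extract agar after overnight 37 °C, compared against untreated, unilluminated control; three biological replicates.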

Series [9] has as its system Escherichia coli. As to the kind of experiment: Dark toxicity in Escherichia coli ATCC 25922 assessed as decrease in viable cells at 50 uM relative to control. It is filed as organism-based. The following applies: in vivo. In short, it runs like this:
as §3

Series [10] in a line: Drug level in 0.1 M phosphate buffer treated with curcumin at pH 7.2 at 37 degC after 30 mins by HPLC method. The format is physicochemical. Conditions: pH 7.2, 0.5 h.
For series [11], the system named is Escherichia coli. As to the kind of experiment: Photodynamic antibacterial activity against Escherichia coli ATCC 25922 assessed as reduction in bacterial burden at 50 uM complexed with PVP in presence of LED irradiation at LED light at 33.8 J/cm2. The format is functional, organism-based.
Series [12] relates to Escherichia coli. As to the kind of experiment: Photodynamic antibacterial activity against Escherichia coli ATCC 25922 assessed as CFU log reduction at 100 uM complexed with PVP in presence of LED irradiation at LED light at 33.8 J/cm2 relative to control. It is filed as functional.
The nature of series [13]: Stability of compound in DMSO-d6 at 10 mM incubated up to 130 degC measured after > 10 mins by NMR method. It is filed as physicochemical. The following applies: 10000 µM. In outline:
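1H NMR at 10 mM heated stepwise from room temperature through 40–130 °C in 10 °C steps, then cooled back to room temperature; aggregation/stability judged from aromatic-region shifts; external TMS reference, 400 MHz.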

Series [14] relates to Escherichia coli. As to the kind of experiment: Photodynamic antibacterial activity against Escherichia coli ATCC 25922 assessed as CFU log reduction at 10 uM irradiated for 5 to 25 mins in presence of LED light at 33.8 J/cm2 and measured after 24 hrs relative to control. The format is functional. In outline: (§4)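 E. coli ATCC25922 grown overnight at 37 °C (175 rpm) in Todd-Hewitt broth + 0.3% yeast extract, diluted to A 0.05, grown 2 h (A600 0.3–0.45), pelleted and resuspended in DPBS; incubated with photosensitizer 5 or 25 min at 37 °C, illuminated with 435 nm LED array (9.4 mW/cm², 33.8 J/cm²) while shaken; serial dilutions plated, CFU counted after overnight 37 °C. Log reduction versus untreated, unilluminated control; ≥3 biological replicates; detection limit 10 CFU/mL.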

Series [15] relates to Escherichia coli. Briefly: Photodynamic antibacterial activity against Escherichia coli ATCC 25922 assessed as CFU log reduction irradiated for 5 to 25 mins in presence of LED light at 33.8 J/cm2 and measured after 24 hrs. The format is functional. Conditions: ATCC 25922, light or radiation study, read-out: MBC99.9. In short, it runs like this:
as §4

The subject of series [16] is Escherichia coli. Briefly: Photodynamic antibacterial activity against Escherichia coli ATCC 25922 assessed as CFU log reduction irradiated for 1.5 mins in presence of 0.85 J/cm2 and measured after 24 hrs. It is filed as functional. Conditions: ATCC 25922, light or radiation study, read-out: MBC99.9.
For series [17], the system named is Escherichia coli. Briefly: Photodynamic antibacterial activity against Escherichia coli ATCC 25922 assessed as CFU log reduction at 10 uM irradiated for 2.5 mins in presence of 1.41 J/cm2 and measured after 24 hrs. The format is functional.
A short description of series [18]: Half life of compound in water at 10 uM in presence of LED illumination at 9.4 mW/cm'2 by UV/VIS/NIR spectrometer. The format is physicochemical. In short, it runs like this: as §1
Series [19] in a line: Photodegradation of compound in water at 10 uM in presence of LED illumination at 16.9 J/cm'2 for 30 mins by UV/VIS/NIR spectrometer. The following applies: read-out: Drug degradation. The format is physicochemical. In outline:
as §1

Series [20] can be described thus: Aggregating behavior of compound up to 1 mM by UV-Vis spectroscopic analysis. The format is physicochemical. In short, it runs like this:
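UV-Vis absorption spectra in H2O over 100–1000 µM; dimerization judged from spectral changes within error margins.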

Structures are written as SMILES. Activity calls are given as the source filed them. Where only a bound is given, the exact number is not on record here.

For orientation: logD means the decadic logarithm of the distribution of all forms, ionised or not, between an organic phase and buffer at a given pH. Read a low logD as lower lipophilicity. As for `Cl.Cl.NCCOc1ccc(/C=C/C(=O)CC(=O)/C=C/c2ccc(OCCN)cc2)cc1`, the degraded at 10 min, 10 µM in [1] was under 10%. The Activity in [2] was under 1%. In series [3], the pH-dependent lipophilicity (logD) at 10 min, 50 µM is -0.9.
As for `COc1cc(/C=C/C(=O)CC(=O)/C=C/c2ccc(OCCN)c(OC)c2)ccc1OCCN.Cl.Cl`, in [4], the log reduction was 5.2 log10 CFU/mL. Besides, the degraded at 10 min, 10 µM in series [1] is under 10%. In addition, the Activity is under 1% in series [2], “Active” in series [5], “Non-Toxic” in series [8] and 0.5 deltalog10CFU/ml in series [9]. In series [3], this molecule gave a logD at 10 min, 50 µM of -1.2. For the same molecule, the Stability entry in series [6] is on record as “Unstable”; in series [7] it was “Stable”.
Consider `Cl.Cl.NCCCOc1ccc(/C=C/C(=O)CC(=O)/C=C/c2ccc(OCCCN)c(OCc3ccccc3)c2)cc1OCc1ccccc1`, for which, in series [1], the degraded at 10 min, 10 µM is under 10%. Moreover, the Activity in [2] is under 1%. The logD at 10 min, 50 µM in [3] was -0.6.
On to `COc1cc(OCCN)ccc1/C=C/C(=O)CC(=O)/C=C/c1ccc(OCCN)cc1OC.Cl.Cl`, for which the degraded at 10 min, 10 µM in series [1] is under 10%. For the same molecule, the Activity in [2] is under 1%. Besides, the logD at 10 min, 50 µM in [3] was -1.1.
Consider `CC(C)=O` [ACETONE], for which, in series [10], the Drug metabolism result is listed as “Metabolite_Detected”.
`Cl.Cl.Cl.Cl.Cl.Cl.NCCOc1cc(/C=C/C(=O)CC(=O)/C=C/c2cc(OCCN)c(OCCN)c(OCCN)c2)cc(OCCN)c1OCCN`: in series [1], the degraded at 10 min, 10 µM was under 10%. Also, in series [2], the Activity is under 1%. In series [3], this molecule gave a pH-dependent lipophilicity (logD) at 10 min, 50 µM of under -2.
`COc1cc(/C=C/C(=O)CC(=O)/C=C/c2ccc(O)c(OC)c2)ccc1O` [CURCUMIN]: the outcome in series [11] was inactive. The Activity in series [12] is reported as 0.3 deltalog10CFU/ml.
On to `COc1cc(/C=C/C(=O)CC(=O)/C=C/c2ccc(OCCOCCN)c(OC)c2)ccc1OCCOCCN.Cl.Cl`, for which the degraded at 10 min, 10 µM in series [1] was under 10%. For the same molecule, in [2], the Activity is under 1%. The logD at 10 min, 50 µM in [3] was -1.6.
In the case of `Cc1cc(/C=C/C(=O)CC(=O)/C=C/c2ccc(OCCN)c(C)c2)ccc1OCCN.Cl.Cl`, the degraded at 10 min, 10 µM in series [1] was under 10%. The Activity in [2] was under 1%. The logD at 10 min, 50 µM in series [3] is -0.8. Further, the Stability result in [13] is recorded as “Stable”.
Usually half-life stands for the time needed for the level to fall by half in the phase considered. Consider `Cl.Cl.Cl.Cl.NCCOc1ccc(/C=C/C(=O)CC(=O)/C=C/c2ccc(OCCN)c(OCCN)c2)cc1OCCN`, for which the log reduction in series [4] worked out at 5.3 log10 CFU/mL. In addition, the degraded at 10 min, 10 µM in [1] was under 10%. In addition, the Activity is under 1% in series [2]; 5 deltalog10CFU/ml in [14]; over 5 deltalog10CFU/ml in series [17]; “Active” in series [20]; “Non-Toxic” in series [8]; 1 deltalog10CFU/ml in series [9]. The molecule further returned a logD at 10 min, 50 µM in [3] of under -2. Moreover, the MBC in series [15] was found to be 5 µM; in series [16], 10 µM. Further, the Stability result in series [6] is recorded as “Unstable”; in series [7], “Stable”. In [18], the half-life at 10 µM was found to be 1 h. For the same molecule, the degraded at 0.5 h, 10 µM in series [19] is 20%.
In the case of `COc1cc(C=O)ccc1O` [VANILLIN], the Drug metabolism result in [10] is on record as “Metabolite_Detected”.
